Assay results from ChEMBL document CHEMBL1142515, “Synthesis and evaluation of structurally constrained quinazolinone derivatives as potent and selective histamine H3 receptor inverse agonists” (J Med Chem, 2008).

Tests used:
Mus musculus [1] = experiment: Ex vivo receptor occupancy of histamine H3 receptor expressed in wild type po dosed CF1 mouse brain after 2 hrs; format: functional
Outline: (§1)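 Female wild-type and mdr1a (−/−) CF-1 mice given vehicle or compound po (0.1–3 mg/kg) and decapitated at 2 h. Coronal striatal sections (20 μm) incubated 10 min at room temperature with 400 pM tritiated quinazolinone H3 inverse agonist radioligand in sodium phosphate buffer. Nonspecific binding defined with 10 μM R-α-methylhistamine. Sections imaged 6 h by beta-Imager. Brain Occ90 obtained from occupancy versus brain concentration. Plasma Occ90 = brain Occ90/brain-to-plasma ratio.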

Canis familiaris = experiment: Toxicity against in anesthetized Beagle dog assessed as cardiovascular effects; format: organism-based, Canis lupus familiaris; conditions: in vivo
Outline: (§2)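 Anesthetized, ventilated dogs given 3 mg/kg iv and monitored for cardiovascular effects.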

[2] = Cmax in anesthetized Beagle dog at 3 mg/kg, iv; format: ADME, organism-based, Canis lupus familiaris; parameters: dose 3 mg/kg, route intravenous; conditions: in vivo; outline: as §2
LLC-PK1 [3] = experiment: Ratio of permeability from apical to basolateral side over basolateral to apical side in pig LLC-PK1 cells expressing mouse MDR1a; format: ADME, cell-based, Sus scrofa
[4] = Ratio of drug level in brain to plasma in Sprague-Dawley rat at 10 mg/kg, po after 2 hrs; format: ADME, organism-based; parameters: dose 10 mg/kg, route oral; conditions: read-out: BPR
Outline: (§3)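 Male SD rats dosed orally at 10 mg/kg. Plasma, brain and CSF concentrations determined 2 h after dosing. Brain/plasma ratio taken from these levels. Mean of n = 3 animals.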

[5] = Oral bioavailability in Sprague-Dawley rat at 3 mg/kg; format: ADME, organism-based; conditions: in vivo
Outline: (§4)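 Male SD rats, male Beagle dogs, male rhesus monkeys given single doses iv (PEG400/EtOH/H2O 50/10/40) or po by gavage (0.5% methylcellulose suspension). Rats 1 mg/kg iv and 3 mg/kg po; dogs and monkeys 0.3 mg/kg iv and 1 mg/kg po. Plasma sampled at multiple times up to 24 h, deproteinized with ethanol plus internal standard. Mean of n = 3 animals/dose.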

[6] = Drug level in Sprague-Dawley rat cerebrospinal fluid at 10 mg/kg, po after 2 hrs; format: ADME, organism-based; parameters: dose 10 mg/kg, route oral; conditions: read-out: Drug uptake; outline: as §3
[7] = Cmax in Sprague-Dawley rat at 1 mg/kg, iv and 3 mg/kg, po; format: ADME, organism-based; conditions: in vivo; outline: as §4
Mus musculus [8] = experiment: Toxicity against in ICR mouse assessed as gross behavior activity at 100 mg/kg; format: organism-based; parameters: dose 100 mg/kg; conditions: in vivo
Outline: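 Mice dosed orally at 100 mg/kg. Scored for psychomotor and motor activity, muscle tone, CNS excitation, autonomic responses and reflexes.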

[9] = AUC (0 to infinity) in Sprague-Dawley rat at 3 mg/kg, po; format: ADME, organism-based; parameters: time infinity, dose 3 mg/kg, route oral; conditions: plasma; outline: as §4
[10] = Ratio of drug level brain to plasma in mdr1a (-/-) deficient CF1 mouse at 1 mg/kg, po after 2 hrs; format: ADME, organism-based; parameters: dose 1 mg/kg, route oral; conditions: read-out: BPR
Outline: (§5)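 Female mdr1a (+/+) and mdr1a (−/−) CF-1 mice dosed by oral gavage. Terminal blood and whole brain collected 2 h later. Brain homogenized by ultrasonication in 4 volumes water. Plasma and brain deproteinized with ethanol plus internal standard, then measured by LC-MS/MS (positive ESI, MRM). Mean ± SE, n = 3. Brain/plasma ratios calculated from mean values.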

[11] = target: Voltage-gated inwardly rectifying potassium channel KCNH2 (Homo sapiens, UniProt Q12809); experiment: Antagonist activity at human ERG in HEK293 cells assessed as inhibition of [35S]N-[(4R)-1'-[(2R)-6-cyano-1,2,3,4-tetrahydro-2-naphthalenyl]-3,4-dihydro-4-hydroxyspiro[2H-1-benzopyran-2,4'-piperidin]-6-yl]methanesulfonamide binding
Rattus norvegicus [12] = experiment: Ex vivo receptor occupancy of histamine H3 receptor in Sprague-Dawley rat assessed as drug level in brain at 1 mg/kg, po after 2 hrs; format: functional
Outline: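 Male SD rats given vehicle or 1 mg/kg compound by oral gavage and decapitated at 2 h. Striatal sections (20 μm) incubated 10 min at room temperature with 400 pM tritiated H3 inverse agonist radioligand in sodium phosphate buffer. Nonspecific binding defined with 10 μM R-α-methylhistamine. Beta-Imager exposure 6 h. Drug levels measured by LC-MS/MS.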

Histamine H1 receptor = Histamine H1 receptor (Homo sapiens, UniProt P35367); experiment: Inhibition of human histamine H1 receptor
[13] = Plasma clearance in rhesus monkey at 0.3 mg/kg, iv; format: ADME, organism-based, Macaca mulatta; parameters: dose 0.3 mg/kg, route intravenous; outline: as §4
LLC-PK1 [14] = experiment: Ratio of permeability from apical to basolateral side over basolateral to apical side in pig LLC-PK1 cells expressing human MDR1; format: ADME, cell-based, Sus scrofa
Mus musculus [15] = experiment: Ex vivo receptor occupancy of histamine H3 receptor expressed in po dosed wild type CF1 mouse plasma assessed by brain occupancy/brain to plasma ratio after 2 hrs; format: functional; outline: as §1
[16] = Ratio of drug level brain to plasma in wild type mdr1a (+/+) CF1 mouse at 1 mg/kg, po after 2 hrs; format: ADME, organism-based; parameters: dose 1 mg/kg, route oral; conditions: read-out: BPR; outline: as §5
Histamine H3 receptor [17] = target: T1, Histamine H3 receptor (Homo sapiens, UniProt Q9Y5N1); experiment: Antagonist activity at human cloned histamine H3 receptor expressed in CHO-K1 cells assessed as inhibition of R-alpha-methylhistamine-induced [35S]GTPgammaS binding; format: functional, cell-based
Histamine H3 receptor [18] = target: T1, Histamine H3 receptor; experiment: Displacement of [3H]N-alpha-methylhistamine from human recombinant histamine H3 receptor expressed in CHO-K1 cells; format: cell-based
[19] = Plasma clearance in Beagle dog at 0.3 mg/kg, iv; format: ADME, organism-based, Canis lupus familiaris; parameters: dose 0.3 mg/kg, route intravenous; outline: as §4
Histamine H3 receptor [20] = target: Histamine H3 receptor (Rattus norvegicus, UniProt Q9QYN8); experiment: Displacement of [3H]N-alpha-methylhistamine from rat recombinant histamine H3 receptor expressed in HEK293 cells; format: cell-based
[21] = Cmax in rhesus monkey at 0.3 mg/kg, iv and 1 mg/kg, po; format: ADME, organism-based, Macaca mulatta; conditions: in vivo; outline: as §4
[22] = AUC (0 to infinity) in Beagle dog at 1 mg/kg, po; format: ADME, organism-based, Canis lupus familiaris, Plasma; parameters: time infinity, dose 1 mg/kg, route oral; conditions: Beagle, plasma; outline: as §4
[23] = Cmax in Beagle dog at 0.3 mg/kg, iv and 1 mg/kg, po; format: ADME, organism-based, Canis lupus familiaris; conditions: in vivo; outline: as §4
[24] = Ex vivo drug level wild type mdr1a (+/+) CF1 mouse plasma at 1 mg/kg, po after 2 hrs; format: ADME, organism-based; parameters: dose 1 mg/kg, route oral; conditions: read-out: Drug uptake; outline: as §5
Mus musculus [25] = experiment: Ex vivo receptor occupancy of histamine H3 receptor expressed in po dosed MDR1a deficient CF1 mouse plasma assessed by brain occupancy/brain to plasma ratio after 2 hrs; format: functional; outline: as §1
Histamine H4 receptor = Histamine H4 receptor (Homo sapiens, UniProt Q9H3N8); experiment: Inhibition of human histamine H4 receptor
Rattus norvegicus [26] = experiment: Increase in tele-methylhistamine level in po dosed Sprague-Dawley rat brain after 2 hrs relative to control; format: functional, organism-based
Outline: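 Male SD rats given vehicle (0.5% methylcellulose) or compound po at 1, 3, 10 mg/kg, co-dosed with pargyline ip. Decapitated at 2 h and brains homogenized. tele-Methylhistamine measured by HPLC with fluorometry after solid-phase extraction. Mean ± SE from five experiments. Compared with vehicle by ANOVA with Dunnett's test.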

Brain [27] = experiment: Ex vivo drug level in wild type mdr1a (+/+) CF1 mouse brain at 1 mg/kg, po after 2 hrs; format: ADME, organism-based; parameters: dose 1 mg/kg, route oral; outline: as §5
[28] = Ex vivo drug level in mdr1a (-/-) deficient CF1 mouse plasma at 1 mg/kg, po after 2 hrs; format: ADME, organism-based; parameters: dose 1 mg/kg, route oral; conditions: read-out: Drug uptake; outline: as §5
Brain [29] = experiment: Drug level in Sprague-Dawley rat brain at 10 mg/kg, po after 2 hrs; format: ADME, organism-based; parameters: dose 10 mg/kg, route oral; conditions: in vivo; outline: as §3
Histamine H2 receptor = Histamine H2 receptor (Homo sapiens, UniProt P25021); experiment: Inhibition of human histamine H2 receptor
Brain [30] = experiment: Ex vivo drug level in mdr1a deficient CF1 mouse brain at 1 mg/kg, po after 2 hrs; format: ADME, organism-based; parameters: dose 1 mg/kg, route oral; outline: as §5
[31] = AUC (0 to infinity) in rhesus monkey at 1 mg/kg, po; format: ADME, organism-based, Macaca mulatta, Plasma; parameters: time infinity, dose 1 mg/kg, route oral; conditions: plasma; outline: as §4
[32] = Ratio of drug level in cerebrospinal fluid to brain in Sprague-Dawley rat at 10 mg/kg, po after 2 hrs; format: ADME, organism-based, CSF/Brain; parameters: dose 10 mg/kg, route oral; conditions: in vivo
[33] = Oral bioavailability in Beagle dog at 1 mg/kg; format: ADME, organism-based, Canis lupus familiaris; conditions: Beagle, in vivo; outline: as §4
[34] = Plasma concentration in Sprague-Dawley rat at 10 mg/kg, po after 2 hrs; format: ADME, organism-based; parameters: dose 10 mg/kg, route oral; outline: as §3
[35] = Plasma clearance in Sprague-Dawley rat at 1 mg/kg, iv; format: ADME, organism-based; parameters: dose 1 mg/kg, route intravenous; outline: as §4
[36] = Oral bioavailability in rhesus monkey at 1 mg/kg; format: ADME, organism-based, Macaca mulatta; conditions: in vivo; outline: as §4
Histamine H3 receptor [37] = target: Histamine H3 receptor (Mus musculus, UniProt P58406); experiment: Displacement of [3H]N-alpha-methylhistamine from mouse recombinant histamine H3 receptor
Chain of Histamine H3 receptor (Mus musculus, UniProt P58406) (P58406 whole entry): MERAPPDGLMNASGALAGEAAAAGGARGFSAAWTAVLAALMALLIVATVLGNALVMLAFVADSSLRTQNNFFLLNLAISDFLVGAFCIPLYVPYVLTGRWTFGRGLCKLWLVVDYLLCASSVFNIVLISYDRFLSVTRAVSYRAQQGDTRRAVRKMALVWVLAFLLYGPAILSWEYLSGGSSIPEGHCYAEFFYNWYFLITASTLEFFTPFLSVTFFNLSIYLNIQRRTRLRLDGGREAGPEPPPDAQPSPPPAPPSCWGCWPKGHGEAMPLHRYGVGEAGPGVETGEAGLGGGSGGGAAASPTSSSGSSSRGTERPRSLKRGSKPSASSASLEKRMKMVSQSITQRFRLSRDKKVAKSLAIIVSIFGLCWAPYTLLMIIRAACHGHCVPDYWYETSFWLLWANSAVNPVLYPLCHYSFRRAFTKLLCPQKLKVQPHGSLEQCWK

T1 sequence (Q9Y5N1 whole entry): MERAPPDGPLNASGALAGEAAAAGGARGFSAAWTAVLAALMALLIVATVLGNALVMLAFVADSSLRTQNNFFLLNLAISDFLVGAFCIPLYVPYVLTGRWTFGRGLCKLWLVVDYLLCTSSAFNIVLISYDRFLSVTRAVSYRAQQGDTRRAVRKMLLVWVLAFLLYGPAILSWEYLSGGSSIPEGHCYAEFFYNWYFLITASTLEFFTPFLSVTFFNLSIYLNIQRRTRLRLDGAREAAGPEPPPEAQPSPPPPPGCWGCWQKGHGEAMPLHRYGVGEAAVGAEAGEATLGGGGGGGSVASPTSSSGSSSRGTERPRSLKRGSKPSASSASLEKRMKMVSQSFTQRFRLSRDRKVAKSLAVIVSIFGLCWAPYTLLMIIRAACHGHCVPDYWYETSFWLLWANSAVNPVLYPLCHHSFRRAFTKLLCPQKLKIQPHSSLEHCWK
Chain of Histamine H4 receptor (Q9H3N8 whole entry): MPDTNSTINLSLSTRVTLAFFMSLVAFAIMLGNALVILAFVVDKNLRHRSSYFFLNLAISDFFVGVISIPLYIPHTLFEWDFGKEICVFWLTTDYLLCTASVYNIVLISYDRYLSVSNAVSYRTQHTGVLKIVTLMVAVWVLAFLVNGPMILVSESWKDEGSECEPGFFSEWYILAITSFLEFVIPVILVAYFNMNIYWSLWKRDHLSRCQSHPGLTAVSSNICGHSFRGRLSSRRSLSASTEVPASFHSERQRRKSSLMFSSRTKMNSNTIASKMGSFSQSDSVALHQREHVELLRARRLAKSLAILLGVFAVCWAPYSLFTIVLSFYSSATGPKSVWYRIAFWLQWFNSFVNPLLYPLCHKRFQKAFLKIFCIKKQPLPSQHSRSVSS
Chain of Voltage-gated inwardly rectifying potassium channel KCNH2 (Q12809 whole entry): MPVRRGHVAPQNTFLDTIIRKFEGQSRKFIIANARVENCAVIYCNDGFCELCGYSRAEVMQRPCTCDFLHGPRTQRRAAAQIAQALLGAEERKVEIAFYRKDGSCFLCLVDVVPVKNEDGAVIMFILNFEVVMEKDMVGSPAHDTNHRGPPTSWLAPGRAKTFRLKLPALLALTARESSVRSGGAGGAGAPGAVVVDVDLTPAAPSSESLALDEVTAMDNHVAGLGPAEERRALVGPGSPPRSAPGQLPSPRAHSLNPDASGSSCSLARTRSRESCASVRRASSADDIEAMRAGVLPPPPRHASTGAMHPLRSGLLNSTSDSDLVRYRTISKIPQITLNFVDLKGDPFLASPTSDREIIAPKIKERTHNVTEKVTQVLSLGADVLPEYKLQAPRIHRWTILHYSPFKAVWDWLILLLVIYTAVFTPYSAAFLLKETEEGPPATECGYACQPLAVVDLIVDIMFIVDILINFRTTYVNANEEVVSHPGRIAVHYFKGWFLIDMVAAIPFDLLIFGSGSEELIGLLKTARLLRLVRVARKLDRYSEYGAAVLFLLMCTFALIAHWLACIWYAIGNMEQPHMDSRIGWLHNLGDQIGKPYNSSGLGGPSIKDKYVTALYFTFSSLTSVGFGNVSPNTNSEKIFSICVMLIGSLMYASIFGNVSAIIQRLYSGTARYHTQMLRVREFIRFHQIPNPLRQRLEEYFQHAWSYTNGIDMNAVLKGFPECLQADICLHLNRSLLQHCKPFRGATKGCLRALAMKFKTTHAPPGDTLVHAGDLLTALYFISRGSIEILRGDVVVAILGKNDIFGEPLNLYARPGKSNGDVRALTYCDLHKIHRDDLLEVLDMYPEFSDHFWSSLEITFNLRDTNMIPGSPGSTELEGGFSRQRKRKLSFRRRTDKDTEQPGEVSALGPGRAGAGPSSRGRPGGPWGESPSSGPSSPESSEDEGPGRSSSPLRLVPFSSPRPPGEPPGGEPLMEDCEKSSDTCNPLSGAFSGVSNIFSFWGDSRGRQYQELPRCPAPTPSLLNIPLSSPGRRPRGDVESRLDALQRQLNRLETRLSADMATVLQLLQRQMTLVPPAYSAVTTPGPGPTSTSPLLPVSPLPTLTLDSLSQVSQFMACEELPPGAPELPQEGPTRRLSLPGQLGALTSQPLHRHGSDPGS
Chain of Histamine H3 receptor (Rattus norvegicus, UniProt Q9QYN8) (Q9QYN8 whole entry): as the sequence (P58406 whole entry) above, with A15T, T286A, G290A, H387R, V389I counted along it
Chain of Histamine H2 receptor (P25021 whole entry): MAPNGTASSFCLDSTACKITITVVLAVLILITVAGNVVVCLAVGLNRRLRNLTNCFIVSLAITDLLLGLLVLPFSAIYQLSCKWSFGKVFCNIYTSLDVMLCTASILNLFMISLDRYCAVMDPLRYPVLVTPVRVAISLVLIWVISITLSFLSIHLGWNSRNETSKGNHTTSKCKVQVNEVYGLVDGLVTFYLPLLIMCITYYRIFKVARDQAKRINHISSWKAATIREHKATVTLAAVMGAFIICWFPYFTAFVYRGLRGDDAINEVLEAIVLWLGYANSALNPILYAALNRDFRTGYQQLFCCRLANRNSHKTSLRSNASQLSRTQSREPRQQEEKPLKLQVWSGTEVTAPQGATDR
Chain of Histamine H1 receptor (P35367 whole entry): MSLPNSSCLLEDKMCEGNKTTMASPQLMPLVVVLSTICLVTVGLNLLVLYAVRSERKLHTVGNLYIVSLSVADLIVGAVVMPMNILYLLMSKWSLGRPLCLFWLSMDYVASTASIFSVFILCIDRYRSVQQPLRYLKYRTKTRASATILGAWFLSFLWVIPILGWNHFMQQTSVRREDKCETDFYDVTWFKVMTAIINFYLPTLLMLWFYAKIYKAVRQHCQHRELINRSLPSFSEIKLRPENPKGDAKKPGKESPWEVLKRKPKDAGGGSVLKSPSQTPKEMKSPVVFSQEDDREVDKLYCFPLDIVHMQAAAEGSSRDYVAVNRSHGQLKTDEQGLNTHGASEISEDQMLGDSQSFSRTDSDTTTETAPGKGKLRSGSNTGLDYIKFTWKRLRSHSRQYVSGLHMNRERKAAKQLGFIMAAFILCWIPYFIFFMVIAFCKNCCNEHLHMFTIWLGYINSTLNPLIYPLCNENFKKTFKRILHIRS

With `Cc1nc2cccc(C(F)(F)F)c2c(=O)n1-c1ccc(OC2CCN(C3CCC3)CC2)cc1` the Occ90 (Mus musculus [1]) was 0.15 nmol/g, the Activity (Canis familiaris) was “Non-toxic” and the Cmax [2] was 3.2 µM. The Ratio (LLC-PK1 [3]) was 2.5, the Kp at 2 h [4] was 3.3 and the bioavailability [5] was 33%. The concentration at 2 h [6] was 110 nM, the Cmax [7] was 420 nM and the Activity (Mus musculus [8]) was “Non-toxic”. The AUC(0-inf) [9] was 1.66 µM·h, the Kp at 2 h [10] was 13 and the IC50 [11] was greater than 10 µM. It also gave an Activity (Rattus norvegicus [12]) greater than 90%, an IC50 (Histamine H1 receptor) greater than 10 µM and a clearance [13] of 26 mL/min/kg. The Ratio (LLC-PK1 [14]) was 0.7, the Occ90 (Mus musculus [15]) was 58 nM and the Kp at 2 h [16] was 2.6. The IC50 (Histamine H3 receptor [17]) was 0.33 nM, the Ki (Histamine H3 receptor [18]) was 3.6 nM and the clearance [19] was 13 mL/min/kg. The Ki (Histamine H3 receptor [20]) was 2.3 nM, the Cmax [21] was 50 nM and the AUC(0-inf) [22] was 1.3 µM·h. It also gave a Cmax [23] of 280 nM, a concentration at 2 h [24] of 12 nM and an Occ90 (Mus musculus [25]) of 11 nM. For the same compound, the IC50 (Histamine H4 receptor) was greater than 10 µM, the Activity (Rattus norvegicus [26]) was “Dose-dependent effect” and the Drug uptake (Brain [27]) was 0.031 nmol/g. The concentration at 2 h [28] was 10 nM, the Drug uptake (Brain [29]) was 2.3 nmol/g and the IC50 (Histamine H2 receptor) was greater than 10 µM. The Drug uptake (Brain [30]) was 0.137 nmol/g, the AUC(0-inf) [31] was 0.15 µM·h and the Ratio [32] was 0.05. It also gave a bioavailability [33] of 46%, a concentration at 2 h [34] of 700 nM and a clearance [35] of 24 mL/min/kg. It also gave a bioavailability [36] of 11% and a Ki (Histamine H3 receptor [37]) of 3.9 nM.
